p97 inhibitor – inhibitors of human p97 ATPase, primary screen, biochemical; Transitional endoplasmic reticulum ATPase (Homo sapiens), P55072; recombinant p97 ATPase, Kinase-Glo ATP luminescence, 3 h; inhibition, % at 8 µM; 220,000 tested, 0.42% active; AID 1481, 2009; in the data active = inhibition above about 15%;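 also: 0% = DMSO vehicle and 100% = wells lacking enzyme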
Target sequence (P55072 whole entry, looked up): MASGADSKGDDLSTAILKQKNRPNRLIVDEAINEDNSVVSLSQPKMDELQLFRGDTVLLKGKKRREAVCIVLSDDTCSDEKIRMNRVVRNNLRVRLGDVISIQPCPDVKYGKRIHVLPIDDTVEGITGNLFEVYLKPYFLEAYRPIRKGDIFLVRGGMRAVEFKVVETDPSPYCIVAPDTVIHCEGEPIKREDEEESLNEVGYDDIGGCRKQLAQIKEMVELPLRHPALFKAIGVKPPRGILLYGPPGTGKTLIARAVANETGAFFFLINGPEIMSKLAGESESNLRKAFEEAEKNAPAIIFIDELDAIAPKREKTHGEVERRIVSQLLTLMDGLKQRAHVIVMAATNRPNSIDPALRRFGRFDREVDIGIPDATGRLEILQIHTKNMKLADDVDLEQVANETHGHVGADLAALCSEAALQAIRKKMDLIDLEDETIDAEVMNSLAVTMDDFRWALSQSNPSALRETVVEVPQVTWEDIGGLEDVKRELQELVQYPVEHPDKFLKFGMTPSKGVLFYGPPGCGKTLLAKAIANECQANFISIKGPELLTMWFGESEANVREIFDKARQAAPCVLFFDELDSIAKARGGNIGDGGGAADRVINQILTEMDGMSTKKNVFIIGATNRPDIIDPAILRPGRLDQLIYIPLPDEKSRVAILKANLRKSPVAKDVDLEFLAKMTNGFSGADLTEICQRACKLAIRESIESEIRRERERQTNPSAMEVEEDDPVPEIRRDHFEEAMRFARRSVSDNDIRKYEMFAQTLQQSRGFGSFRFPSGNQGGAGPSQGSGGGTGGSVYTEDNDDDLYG
STAT1 act – STAT1 signaling activators, primary screen, cell-based, HTS, luciferase reporter; activation (% of control), % at 5.5 µM; NIH 3T3 STAT1-luciferase reporter, IFN-gamma, luminescence; 100% = IFN-gamma alone, no compound; 200,000 tested, 2.6% active;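 active = activation above the screen-wide mean activation plus 3 SD, cut at about 130% in these data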;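 also: raw ratio to IFN-gamma control signal so 100% means no change and 0% no light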
NF-kB expr up – activators of NF-kB expression in neurons, primary screen, cell-based, HTS; fold change at 12.5 µM; human neuronal cells, NF-kB reporter expression; stronger effect = higher value; 190,000 tested, 1.6% active; in the data active = fold change above about 3.3
APP 5'UTR act – activators of APP 5'UTR luciferase reporter, primary screen, SH-SY5Y cells | SH-SY5Y APP 5'UTR luciferase reporter, luminescence; zero percent = DMSO vehicle wells | activation, % at 2 µM | 190,000 tested, 1% active | AID 1276, 2008;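 active = activation above a set limit, based on mean plus 3 SD of controls, cut at about 140% in these data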
Mdm2 ligase inh – MDM2-luciferase reporter signal enhancers, primary screen, MDM2 E3 ligase inhibitor project, cell-based, luminescence, 1536-well; 210,000 tested, 0.11% active; cell-based MDM2 ubiquitination luciferase reporter, 2 h; 0 = plate control, 100 = twice control, blank-subtracted; signal enhancement, % at 5 µM; E3 ubiquitin-protein ligase Mdm2 (Homo sapiens), Q00987;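 active = signal enhancement of 30% or more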;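 also: luminescence tracks abundance of the self-degrading MDM2-luciferase fusion protein; higher signal means inhibition of MDM2 E3 ligase activity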
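system = mammalian cells stably expressing self-ubiquitinating, self-degrading MDM2 E3–luciferase fusion | quantity = 2000 cells per well seeded | incubation = 4 h cell settling then 2 h compound exposure, 37 °C | signal = SteadyLite luminescence, 15 min reagent step | benchmarks = plate control and blank wells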
Wee1 degr inh – Wee1 degradation inhibitors, primary screen, cell-based, HeLa, Wee1K328M-luciferase, luminescence. reporter increase, % at 5 µM. 220,000 tested, 1.2% active. AID 1321, 2008. HeLa Luc-Wee1K328M stability; 100% = proteasome inhibitor MG132 effect;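 active = activation above the mean of all tested compounds plus 3 SD, set per screening run, cut at about 8.8% in these data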;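 also: cells exposed to compound for 20 h before luminescence read; 0% = DMSO alone and 100% = MG132 at 30 µM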
* hit, by the source's call; . = no result shown. A selection: hits, their analogues and other compounds. The true share with any hit is near 4.6%.

SMILES	p97 inhibitor	STAT1 act	NF-kB expr up	APP 5'UTR act	Mdm2 ligase inh	Wee1 degr inh
CC1(NC(=O)CC[N+](C)(C)CCO)CS(=O)(=O)CC1S(=O)(=O)[O-] (centres undefined)	3.9	102.9	0.98	6.3	-7.8	8.4
CCOC(=O)C1(Cc2cccc(OC)c2)CCCN(C(=O)c2ccccc2C)C1 (centres undefined)	-2.4	.	.	.	-6.5	-0.7
Clc1cccc(CN2CCN(Cc3nc(CCc4ccccc4)no3)CC2)c1	-0.9	90.0	1.13	-3.7	-5.5	0.4
NC(=O)c1ccccc1N/C=C/C(=O)c1ccccc1	-20.3	91.4	5.46*	132.0	-59.6	6.5
CCOC(=O)c1sc2ccccc2c1OC(=O)c1ccc(C)cc1	4.4	103.4	0.62	4.4	1.8	-1.2
CCN(CC)c1ccc(NC(=S)NC(=O)c2cccs2)cc1	-2.8	134.5*	1.87	97.2	1.4	6.3
CCN(CC)C(=S)NC(=O)c1cc(OC)c(OC)c(OC)c1	2.0	99.2	1.01	-1.9	-15.4	-2.2
Cc1cccc(NC(=O)c2n[nH]c([N+](=O)[O-])c2Br)c1C	5.5	123.1	4.07*	132.4	-52.6	0.1
CCOc1ccc(Nc2nc(NCCN3CCOCC3)nc(OC)n2)cc1	14.6*	107.8	1.12	0.6	-8.0	-1.9
COc1ccc2nc(NC(=O)CSc3nnc(-c4ccoc4C)n3C)sc2c1	-1.7	130.3*	2.35	49.2	-15.4	5.6
CC1=NC(=O)C(N=Nc2ccccc2)N1c1ccccc1 (centres undefined)	-0.9	121.0	4.38*	51.1	.	0.7
COc1ccc(C2NC(c3ccc(OC)cc3OC)C(C)C(=O)C2C)c(OC)c1 (centres undefined)	-1.1	103.1	0.84	-8.2	11.1	-1.6
Cc1ccc(CSCC(=O)N/N=C/c2cccc(OC3CSC3)c2)cc1	1.2	101.0	1.19	12.6	-1.9	1.2
Nc1c(C(=O)c2ccc(Br)cc2)oc2ccccc12	3.0	100.0	1.16	13.9	-17.7	-1.9
COc1ccc(S(=O)(=O)N2CCOCC2)cc1NC(=O)c1ccccc1-c1ccc(C(F)(F)F)cc1	1.9	101.4	1.21	3.5	-10.1	-1.1
Cc1ccc2cc(C#N)c(SCC(=O)NCC3CCCO3)nc2c1 (centres undefined)	-5.3	90.8	1.11	-8.0	9.3	-1.0
CCOC(=O)C1=C(CN2CC(C)CC(C)C2)NC(=O)NC1c1ccc2c(c1)OCO2 (centres undefined)	0.1	102.2	0.93	6.0	3.3	6.8
CCN1C(=O)c2cccc3c(S(=O)(=O)NCC4CCCO4)ccc1c23 (centres undefined)	6.8	.	.	.	-23.8	0.6
Cc1ccccc1-c1noc(-c2ccccc2C(=O)NCC2CCCO2)n1 (centres undefined)	-4.2	.	.	.	-13.0	8.4
CC(=O)c1cnn(-c2nc3c(C)cccc3s2)c1C	0.4	119.5	3.85*	-0.3	-14.2	1.1
Cc1ccc(SCC(=O)Nc2ccc(N3CCN(C)CC3)c(F)c2)c(C)c1	-0.2	98.2	1.16	3.5	-26.6	5.1
COc1cccc(NC(=O)c2ccn(C)n2)c1	3.7	126.2	2.03	62.0	-1.1	0.5
COc1cccc(CN2CCN(Cc3ccc(C#CC(C)(C)O)s3)CC2CCO)c1 (centres undefined)	-0.6	95.8	1.01	-2.7	-6.0	10.1*
C=CCN=C1S/C(=C/c2cccc([N+](=O)[O-])c2)C(=O)N1CC=C	-3.0	.	.	.	3.7	9.9*
C/C(=N/NC(=O)c1cccs1)c1cccs1	0.7	.	.	.	-16.2	3.2
SMILES	p97 inhibitor	STAT1 act	NF-kB expr up	APP 5'UTR act	Mdm2 ligase inh	Wee1 degr inh
Nc1nc(COc2ccc(Cl)cc2)cs1	-0.1	136.6*	1.12	53.2	-8.6	1.4
Oc1c(C(c2ccccn2)N2CCCCC2)cc(Cl)c2cccnc12 (centres undefined)	10.7	107.1	4.86*	14.5	-21.0	2.1
Cc1ccc(S(=O)(=O)/C(C#N)=C/c2c[nH]c3ccccc23)cc1	0.8	84.4	1.37	11.2	-24.6	1.6
CN(C)CCOC(=O)c1ccc2c(c1)S(=O)(=O)c1ccccc1C2=O	4.6	.	.	.	.	-0.8
COc1ccc(CCn2c(SCCN3CCCCC3)nc3ccccc3c2=O)cc1OC	-9.2	93.0	0.46	6.3	-24.0	-3.8
COc1ccc(C(=O)N/C(=C/c2cccs2)C(=O)NN)cc1OC	7.0	.	.	.	-20.0	0.5
C=CCn1c(C)cc(C(=O)CN2NS(=O)(=O)c3ccccc3C2=O)c1C	-0.5	142.8*	1.21	-84.6	-26.9	3.9
COc1ccc(Cc2nc3ccccc3n2C)cc1	1.7	101.1	1.46	2.5	4.2	-1.4
COc1cc(OC)cc(C(=O)NCCOC23CC4CC(CC(C4)C2)C3)c1	-1.2	96.6	1.14	1.2	3.4	9.4*
COc1nc(-c2ccccc2)ccc1-c1noc(-c2ccco2)n1	1.2	145.4*	3.72*	9.8	-13.6	7.6
O=C(Nc1cccc(Cl)c1)c1ccc(OC(=S)N2CCOCC2)cc1	-4.6	130.5*	1.85	156.6*	-6.8	-1.5
O=C(CN1CCCCCC1)Nc1cccc([N+](=O)[O-])c1	-3.5	106.0	1.15	13.0	-7.5	-2.2
COc1ccccc1NS(=O)(=O)c1ccc(NC(=O)c2nc3nc(C)cc(C(F)F)n3n2)cc1	-0.2	95.1	1.01	9.3	-1.1	2.1
O=C(NCc1n[nH]c(=S)n1-c1cccc(Cl)c1)c1ccc(S(=O)(=O)N2CCCC2)cc1	-8.1	101.0	0.99	2.7	-10.7	11.4*
CCNc1nc(CSc2ccccc2)nc2sc(C)c(C)c12	-2.0	100.2	0.67	10.3	-19.6	3.7
CC(C)(C)n1ncc2c(=O)n(CC(=O)NCc3ccccc3Cl)cnc21	3.0	145.3*	3.24	192.6*	-50.2	-0.2
Cc1ccccc1-c1nc2cc(N)ccc2o1	-5.8	141.3*	3.95*	63.4	-32.0	2.1
COc1ccc(N=CC2=C(O)CCCC2=O)cc1	5.3	136.0*	1.67	-1.8	-12.7	-0.3
COC(=O)c1c(NC(=O)CC2SC(N)=NC2=O)sc2c1CCC(C(C)(C)C)C2 (centres undefined)	4.0	107.6	1.02	15.7	11.7	0.2
COc1ccc(N(C(C)C(=O)N2CCC(Cc3ccccc3)CC2)S(C)(=O)=O)cc1 (centres undefined)	-3.7	75.7	1.01	-11.6	-16.8	-1.9
CCOc1ccc(NC(=S)Nc2cc(C)[nH]n2)cc1	5.0	131.7*	.	14.9	.	3.4

Source: PubChem BioAssay (several laboratories)
